# SENP1 inh – blocks the human SENP1 SUMO protease catalytic domain | inhibition, % at 10 µM | recombinant SENP1 catalytic domain, CyPet-SUMO1-YPet FRET cleavage | hit rate 0.21% among 360,000 | AID 624204 | Q9P0U3;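 active = inhibition at least 30% at 10 µM, raw YFP signal under a set limit, fluorescence ratio 0.5 to 1.5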;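 note: 0% = enzyme with DMSO and 100% = no enzyme wells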
#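 Material – human SENP1 catalytic domain · Input – SENP1 enzyme, 20 pM final · Compound dosing – single concentration of 10 µM compound, 0.5% DMSO final · Timing – enzyme reaction for 50 min at room temperature, dark · Measured by – FRET fluorescence in CFP and YFP emission channels · Control set – no-enzyme wells low, DMSO-plus-enzyme wells high control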
# CSN inh – CSN deneddylation inhibition | Q92905 | Purified CSN, SCF-Nedd8-OG deneddylation, fluorescence polarization | inhibition, % at 12.5 µM | hit rate 0.38% among 360,000 | AID 651999;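 active = pattern-corrected inhibition above about 35%, with an unprinted fluorescence ratio check between 0.5 and 1.5, limit read from the data, passing the limit was not always enough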;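 note: 0% = enzyme with substrate and 100% = substrate without enzyme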
#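 Test system: Human Csn5 produced in HEK293T cells | Compound: 12.5 µM single point | Times: 90 min, room temperature | Signal: Fluorescence polarization readout | Read-out basis: % inhibition of substrate cleavage by Csn5 | Controls: no-enzyme wells high, enzyme-with-substrate wells low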
# HNF4A DNA FP – change in binding of human HNF4 alpha to DNA | P41235 | HNF4a-FITC DNA binding, fluorescence polarization, 1 h | activity change, % at 10 µM | hit rate 0.3% among 360,000; in the data active = activity change above about 30%, passing the limit was not always enough
# TPT1 inh – blocks Candida albicans tRNA 2'-phosphotransferase. recombinant caTPT1, FP RNA substrate dephosphorylation. inhibition, % at 5 µM. hit rate 0.81% among 300,000;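 active = inhibition above the mean of all tested compounds plus 3 SD, set per screening campaign, cut at about 24% in these data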;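 note: plate controls were DMSO alone for no effect and ferristatin control at 100 nM for full effect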
# Rpn11 block – Rpn11 (human) deubiquitinase inhibition. O00487. human 26S proteasome, Ub4-pepOG fluorescence polarization; 20S core pre-blocked with epoxomicin. inhibition, % at 20 µM. hit rate 0.59% among 360,000;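 active = inhibition at 20 µM, scaled to each plate's controls, above about 33%, limit read from the data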
# TPT1 inh confirm – confirmation of Candida albicans TPT1 inhibitors | shares compounds with TPT1 inh | recombinant caTPT1, fluorescence polarization, RNase T1 coupled | inhibition, % at 5 µM | hit rate 74% among 2,400;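 active = inhibition above the primary screen limit, the mean inhibition of all tested compounds plus 3 SD, cut at about 25% in these data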
# RNase T1 inh – blocks Aspergillus oryzae RNase T1, a TPT1 counter-screen. shares compounds with TPT1 inh. RNase T1 cleavage, fluorescence polarization, 1536-well. inhibition, % at 5 µM. hit rate 83% among 2,400. AID 2153;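 active = inhibition above the solvent-only control well mean plus 3 SD, limit set per screening run, cut at about 23% in these data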;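 note: plate controls were DMSO wells with enzyme for no effect and wells without RNase T1 for full effect; inhibitors block cleavage so intact labeled substrate keeps polarization high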
# Rpn11 inh conf – confirmation of human proteasome Rpn11 inhibitors; shares compounds with Rpn11 block; purified human 26S proteasome, Ub4-pepOG fluorescence polarization; proteasome pretreated with epoxomicin; inhibition, % at 20 µM; hit rate 29% among 1,900; AID 602318
# MMP-2 counter – counter-screen for RPN11 inhibitors: inhibition of human MMP-2; inhibition, % at 20 µM; hit rate 4% among 1,900; recombinant MMP-2, FRET peptide cleavage fluorescence; shares compounds with Rpn11 block;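 note: human MMP-2 activated beforehand with APMA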
# Target sequence (P08253 whole entry, looked up): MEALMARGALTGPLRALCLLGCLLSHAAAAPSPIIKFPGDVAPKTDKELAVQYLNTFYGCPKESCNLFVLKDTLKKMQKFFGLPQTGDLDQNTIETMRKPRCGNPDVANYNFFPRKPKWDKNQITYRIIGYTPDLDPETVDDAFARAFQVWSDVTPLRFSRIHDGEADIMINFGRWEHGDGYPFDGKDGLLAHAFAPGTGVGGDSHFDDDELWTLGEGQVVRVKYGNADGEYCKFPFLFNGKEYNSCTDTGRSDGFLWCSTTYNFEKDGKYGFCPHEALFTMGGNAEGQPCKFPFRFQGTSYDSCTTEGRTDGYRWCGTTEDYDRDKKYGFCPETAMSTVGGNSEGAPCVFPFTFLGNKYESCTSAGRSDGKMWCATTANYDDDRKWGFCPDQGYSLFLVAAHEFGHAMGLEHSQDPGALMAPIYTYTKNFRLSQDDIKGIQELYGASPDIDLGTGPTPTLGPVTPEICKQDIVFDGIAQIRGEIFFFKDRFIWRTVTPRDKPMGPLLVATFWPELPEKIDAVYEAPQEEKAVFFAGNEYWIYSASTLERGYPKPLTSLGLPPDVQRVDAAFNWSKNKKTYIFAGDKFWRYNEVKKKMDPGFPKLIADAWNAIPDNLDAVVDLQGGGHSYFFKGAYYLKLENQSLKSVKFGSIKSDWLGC
# Thrombin inh – thrombin (bovine) inhibition counter-screen | shares compounds with Rpn11 block | bovine thrombin cleavage of Ub4-pepOG, fluorescence polarization | inhibition, % at 20 µM | hit rate 13% among 1,900;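 active = mean inhibition at least 40% at 20 µM, or signal 3 deviations below plate average, so some actives read negative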;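 note: plate controls were thrombin with DMSO for no effect and buffer wells lacking thrombin for full effect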
# * marks the source's active call; other numbers are inactive results; . = no result given; + = active, no number; ! = repeats disagree. Most compounds without a hit are left out; they make up all but 1.6% or so of the library. Cut-off read from the data, not from the text of the source, unless noted: active = inhibition above about 40%; inactive = the rest.
SMILES,SENP1 inh,CSN inh,HNF4A DNA FP,TPT1 inh,Rpn11 block,TPT1 inh confirm,RNase T1 inh,Rpn11 inh conf,MMP-2 counter,Thrombin inh
O=C(Nc1sc2c(c1C(=O)O)CCC2)c1ccco1,1,-3,-5,-1,-2,.,.,.,.,.
Cc1cc(N/N=C/c2ccc([N+](=O)[O-])o2)nc2ccccc12,-14,29,21,49*,51*,50*,64*,25,-12,10
Cc1ccc(S(=O)(=O)N2CCC(C(=O)N/N=C/c3cccnc3)CC2)cc1,2,-1,-4,-1,-2,.,.,.,.,.
CN(C)CCCNc1nc2cc(-c3ccc4c(ccn4C)c3)sc2c(=O)n1C,-20,8,5,.,39*,.,.,18,7,-15
Cc1c(N=C/C=C2\N(C)c3ccccc3C2(C)C)c(=O)n(-c2ccccc2)n1C,-31,-2,1,1,4,.,.,.,.,.
Cc1ccc(N=Cc2cccc(O)c2O)c(C)c1,2,9,-1,2,-1,.,.,.,.,.
Cc1cccc(/N=C/c2c(O)ccc3oc4c(c23)CCCC4)n1,4,-1,0,-4,-9,.,.,.,.,.
CCCCCCN1C=CC=C/C1=C\C=C(C#N)C#N,-13,8,22,61*,62*,73*,84*,4,-5,11
CC(C)C(OC(=O)c1nsc(Cl)c1Cl)C(=O)NCC1CCCO1 (centres undefined),1,2,4,-7,8,.,.,.,.,.
CN1/C(=C/C(=S)NC(=O)C2CCC2)C(C)(C)c2ccccc21,-33,5,20,51*,54*,13,18,-12,21,-6
O=C(c1ccc([N+](=O)[O-])cc1)c1cc2ccc(O)cc2oc1=O,-5,0,0,-5,6,.,.,.,.,.
COc1ccc(C(=O)O)cc1NC(=S)NC(=O)c1ccc(-c2ccc(Cl)cc2)o1,-2,6,-3,.,5,.,.,.,.,.
O=C(O)c1cc(-c2ccco2)nn1-c1cccc(Cl)c1,-124,26,-41,29*,42*,25*,32*,19,15,6
O=C(CSc1nc2ccccc2s1)CSc1nc2ccccc2s1,-9,9,0,11,6,.,.,.,.,.
C[C@H](O)[C@@H]1C(=O)N2CCc3ccc(N4CCN(C)CC4)cc3[C@@H]2C[C@@H]1N(C)C(=O)c1ccc(C#N)cc1,-3,3,0,.,-6,.,.,.,.,.
O=C(O)CCN1C(=O)/C(=C/c2ccc(-c3nc4ccccc4s3)o2)SC1=S,-62,193,60*,31*,+,46*,66*,173*,-17,35
CC1(C)CC(=O)C(C=NCC2CCN(C(=O)Cc3ccccc3)CC2)=C(O)C1,-2,0,237,-2,137*,.,.,93*,3,-8
Cc1c(Cc2ccccc2)sc(NC(=O)/C=C/c2cccc3ccccc23)c1C(N)=O,2,2,4,-1,38*,.,.,-6,-8,-33
COc1ccc(-[n+]2c(C)cc(/C=C3\Sc4ccccc4N3C)cc2C)cc1,-25,21,50*,91*,83*,123*,128*,50*,-24,-22
CCN1C(=O)/C(=C/C=C2/CCCN2C)OC1=S,-25,-2,88*,78*,76*,106*,116*,43*,6,54*
COc1ccc(/C=C2\SC(=S)N(CCCC(=O)Nc3ccccc3C(=O)O)C2=O)cc1OC,-22,8,25,39*,48*,70*,77*,88*,-30,81*
CC1=C(C(=O)c2ccccc2)C(c2ccc(N3CCOCC3)cc2)NC(=O)N1 (centres undefined),74*,24,17,28*,74*,39*,51*,51*,-18,41*
Cc1ccc(C(=O)NCC(=O)OCc2nnc(-c3ccc([N+](=O)[O-])cc3)o2)s1,5,-8,4,.,-5,.,.,.,.,.
O=C(Oc1ccccc1)c1ccc2c(c1)C(=O)N(Cc1ccncc1)C2=O,0,-7,4,-2,2,.,.,.,.,.
CC(=O)Nc1ccc(S(=O)(=O)Nc2ccc3nc(C)sc3c2)cc1,3,-2,2,.,-1,.,.,.,.,.
SMILES,SENP1 inh,CSN inh,HNF4A DNA FP,TPT1 inh,Rpn11 block,TPT1 inh confirm,RNase T1 inh,Rpn11 inh conf,MMP-2 counter,Thrombin inh
COc1cc(Cl)ccc1NC(=S)N(CCN(C)C)C(C)c1ccncc1 (centres undefined),1,2,4,0,1,.,.,.,.,.
O=C1/C(=C/c2cccc(O)c2)SC(=S)N1CC1CCCO1 (centres undefined),0,7,2,-3,-2,.,.,.,.,.
COCCCn1c(=O)/c(=C/c2ccccc2OC(F)F)s/c1=C(\C#N)C(=O)NCCOC,-7,33,13,.,84*,.,.,24,47*,-1
COc1ccc(NC(=O)c2nc(S(=O)(=O)Cc3cccc(C)c3)ncc2Cl)c(OC)c1,2,3,5,4,41*,.,.,27,-35,-9
CCC(C)Sc1cc(-c2nc3cc(C)ccn3c2NC2CCCCC2)ccc1OC (centres undefined),30,29,31,.,85*,.,.,8,-29,0
COc1ccc(S(=O)(=O)Nc2ccc3c(c2)OCO3)cc1,1,3,-3,1,-1,.,.,.,.,.
CCN=c1scc(-c2ccc3c(c2)NC(=O)CO3)n1N=C1CCCC1,-11,7,23,43*,44*!,39*,50*,18,-37,20
COC(=O)C1=C(C)NC(=O)NC1c1ccc(N2CCC(c3ccccc3)=N2)cc1 (centres undefined),-26,4,11,-1,21,.,.,.,.,.
CC1CCN(c2ccc3c(c2)S(=O)(=O)c2cccc(C(=O)NCc4ccc(F)cc4)c2C3=O)CC1,-31,-71,-101,.,14,.,.,.,.,.
O=C1N/C(=C/c2ccc(N3CCOCC3)o2)C(=O)N1c1ccccc1,1,-1,112,70*,59*,150*,148*,166*,20,166*
